Among the data in ChEMBL document CHEMBL1148839, “Synthesis of new xanthone analogues and their biological activity test--cytotoxicity, topoisomerase II inhibition, and DNA cross-linking study” (Bioorg Med Chem Lett, 2007) are IC50, inhibition and Activity values, retold here.

As a reminder, the IC50 is the concentration needed to halve the response being measured. A low value points to greater potency. The inhibition is how much of the control response was suppressed. A higher inhibition goes with a response far below the control.

Some results are limits rather than exact numbers.

The subject of one assay is LNCaP. Description: Cytotoxicity against human LnCap cells after 4 days by MTT assay. Particulars: 96 h. The format is functional, cell-based. In short, it runs like this: (§1)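 Cells from ATCC seeded at 2-4×10^4 per well, attached overnight in medium with 10% FBS, 37 °C, 5% CO2. On day 1 medium replaced with medium containing graded compound concentrations. On day 4 MTT added (final 0.5 mg/mL), 4 h further incubation, DMSO solubilization, absorbance at 570 nm. IC50 from four-parameter logistic fit; each value average of four experiments.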
Background: Tetrazolium dyes change colour on reduction, which living cells bring about.

The subject of a further assay is MCF7. Kind of assay: Cytotoxicity against human MCF7 cells after 4 days by MTT assay. Format: functional, cell-based. Particulars: MCF7, 96 h. The procedure, abridged: as §1
The test system of the next assay is HCT-116. Kind of assay: Cytotoxicity against human HCT116 cells after 4 days by MTT assay. The format is functional, cell-based. Particulars: HCT-116, 96 h. In short, it runs like this:
as §1

Another assay concerns MDA-MB-231. Kind of assay: Cytotoxicity against human MDA-MB-231 cells after 4 days by MTT assay. The format is functional, cell-based. Particulars: MDA-MB-231, 96 h. In short, it runs like this: as §1
For a further assay, the system named is HeLa. Kind of assay: Cytotoxicity against human HeLa cells after 4 days by MTT assay. Particulars: 96 h. The format is functional, cell-based. In short, it runs like this:
as §1

The species entered for the next assay is Homo sapiens. Description: Inhibition of human topoisomerase 2-mediated DNA relaxation at 100 uM relative to etoposide. In short, it runs like this: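 Relaxation assay: supercoiled pBR322 plasmid DNA (0.3 µg) incubated with 0.2 unit human topoisomerase II and compound (20 and 100 µM), 37 °C, 30 min. Etoposide as positive control. Inhibition ratio calculated from gel band densitometry.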

The next assay concerns Escherichia coli. Kind of assay: Effect on pBR322 DNA cross linking activity after 1 hr. The procedure, abridged: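 Linearized pBR322 DNA (0.5 µg) incubated with compound at 0, 10, 50, 100, 200 µM for 1 h at room temperature in 10 mM Tris-HCl pH 7.5. Run on 1.2% alkaline agarose gel (40 mM NaOH, 1 mM EDTA running buffer), neutralized, ethidium bromide stained, UV visualized.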

As for `O=c1c2ccccc2oc2cc(OCC3CO3)cc(OCC3CO3)c12` (configuration not stated), the half-inhibitory concentration (IC50) in the assay with LNCaP turned out to be 9 µM; with MCF7 it was 3.2 µM; in the assay on HCT-116 it was 10.2 µM; with MDA-MB-231, 12.8 µM; with HeLa it was 23.3 µM. Further, the inhibition in the assay filed under Homo sapiens was found to be 100%. Besides, in the assay with Escherichia coli, the Activity result was “Dose-dependent effect”.
Consider `O=c1c2ccccc2oc2cc(OCC3CO3)cc(O)c12` (configuration not stated), for which the IC50 is 93.1 µM in the assay with LNCaP; 68.4 µM with MCF7; 80.8 µM in the assay with HCT-116; more than 100 µM in the assay with MDA-MB-231; 68.7 µM with HeLa.
For the molecule `O=c1c2ccccc2oc2cc(OCC(O)CBr)cc(O)c12` (configuration not stated), the 50% inhibitory concentration (IC50) in the assay with LNCaP was determined as 64.4 µM; in the assay with MCF7, 53.5 µM; in the assay on HCT-116, 16.9 µM; with MDA-MB-231 it was 76.3 µM; in the assay with HeLa, 98.1 µM. In addition, in the assay listed under Homo sapiens, the inhibition is 57%.
Take `COc1cccc2c(=O)c3c(O)cc(OCC4CO4)cc3oc12` (configuration not stated): the IC50 with LNCaP, in the assay on MCF7, in the assay on HCT-116, with MDA-MB-231 and with HeLa was more than 100 µM in each case.
As to `COc1cccc2c1C(=O)c1c(O)c3c(c(O)c1C2=O)C[C@@](O)(C(=O)CO)C[C@@H]3O[C@H]1C[C@H](N)[C@H](O)[C@H](C)O1` [DOXORUBICIN], the IC50 in the assay on LNCaP amounted to 4.6 µM; in the assay with HCT-116 it was 7.7 µM; in the assay with MDA-MB-231 it was 17.6 µM; in the assay on HeLa, 3.3 µM.
For `COc1cccc2c(=O)c3c(O)cc(OCC(O)CBr)cc3oc12` (configuration not stated), the IC50 is more than 100 µM in the assay with LNCaP; 97.8 µM in the assay with MCF7; more than 100 µM with HCT-116; 99.8 µM in the assay on MDA-MB-231; more than 100 µM with HeLa.
Regarding `COc1cccc2c(=O)c3c(O)cc(OCC(O)CCl)cc3oc12` (configuration not stated), the IC50 in the assay on LNCaP was more than 100 µM; in the assay with MCF7 it was more than 100 µM; in the assay on HCT-116, 31.4 µM; with MDA-MB-231, 81.4 µM; with HeLa it was 60.3 µM.
Consider `O=c1c2ccccc2oc2cc(OCC(O)CCl)cc(O)c12` (configuration not stated), for which the IC50 in the assay on LNCaP, in the assay on MCF7, with HCT-116, with MDA-MB-231 and in the assay with HeLa was more than 100 µM in each case.
